How the values were obtained:
P2Y purinoceptor 12 [1] = molecular target: T1, P2Y purinoceptor 12 (Homo sapiens, UniProt Q9H244); test: Ratio of compound IC50 to thienopyrimidine IC50 for P2Y12 receptor in human platelet rich plasma assessed as inhibition of ADP-induced platelet aggregation by light transmission aggregometry
Summary of the method: (§1)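 Human platelet-rich plasma was pre-incubated 5 min at 37 °C with compound across seven concentrations (10 down to 0.156). Aggregation was started with ADP (20, final) and followed by light transmission at 626 nm for 15 min at 37 °C. Duplicate concentration-response data were read at the 15-min end-point. IC50 was divided by the IC50 of the thienopyrimidine reference run on the same plate.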

[2] = Selectivity for human P2Y12 receptor over P2Y1
[3] = Selectivity for human P2Y12 receptor over P2Y13
CYP1A2 = molecular target: T2, CYP1A2 (Homo sapiens, UniProt P05177); test: Inhibition of CYP1A2 at 3 uM after 30 mins; type: ADME
T2 sequence (P05177 whole entry): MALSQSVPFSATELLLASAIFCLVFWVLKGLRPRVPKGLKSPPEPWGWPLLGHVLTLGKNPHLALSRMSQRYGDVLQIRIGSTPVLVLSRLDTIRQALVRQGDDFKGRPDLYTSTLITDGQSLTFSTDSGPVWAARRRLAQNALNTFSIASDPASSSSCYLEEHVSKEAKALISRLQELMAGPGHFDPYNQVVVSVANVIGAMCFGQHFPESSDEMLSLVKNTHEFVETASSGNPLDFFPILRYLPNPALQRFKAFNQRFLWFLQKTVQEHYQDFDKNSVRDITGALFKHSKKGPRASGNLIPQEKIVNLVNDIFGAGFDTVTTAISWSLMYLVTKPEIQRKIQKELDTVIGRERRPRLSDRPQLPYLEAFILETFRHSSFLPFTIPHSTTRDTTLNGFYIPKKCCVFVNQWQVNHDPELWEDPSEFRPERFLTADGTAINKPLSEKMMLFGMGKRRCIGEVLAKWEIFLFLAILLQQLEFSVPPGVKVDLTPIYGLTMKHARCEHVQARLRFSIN
Summary of the method: (§2)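 Each CYP isoform assayed separately at a single 3 µM compound concentration in duplicate, with at least one isoform-specific positive control inhibitor. Incubation 30 min at 37 °C; end-point measurement gives percent inhibition.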

CYP3A4 = CYP3A4 (Homo sapiens, UniProt P08684); test: Inhibition of CYP3A4 at 3 uM after 30 mins; type: ADME; summary of the method: as §2
Chain of CYP3A4 (P08684 whole entry): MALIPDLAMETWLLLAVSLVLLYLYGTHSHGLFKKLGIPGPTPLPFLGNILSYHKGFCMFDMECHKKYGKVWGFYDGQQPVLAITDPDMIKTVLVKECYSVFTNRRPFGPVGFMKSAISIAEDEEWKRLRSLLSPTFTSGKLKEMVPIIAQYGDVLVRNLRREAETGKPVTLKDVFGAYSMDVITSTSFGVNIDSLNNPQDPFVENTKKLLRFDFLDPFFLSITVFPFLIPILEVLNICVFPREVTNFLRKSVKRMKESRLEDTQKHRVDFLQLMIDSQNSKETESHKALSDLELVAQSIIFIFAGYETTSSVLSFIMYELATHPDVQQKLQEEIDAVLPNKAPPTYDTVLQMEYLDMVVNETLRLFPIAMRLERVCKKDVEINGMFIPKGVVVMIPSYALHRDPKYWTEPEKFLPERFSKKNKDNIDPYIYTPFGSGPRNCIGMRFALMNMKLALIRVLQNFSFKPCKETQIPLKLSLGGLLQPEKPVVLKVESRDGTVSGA

[4] = Volume of distribution at steady state in Sprague-Dawley rat at 2 mg/kg, iv and 5 mg/kg, po; type: ADME, organism-based; settings: in vivo, read-out: Vdss
P2Y purinoceptor 12 [5] = molecular target: T1, P2Y purinoceptor 12; test: Binding affinity at human recombinant P2Y12 receptor expressed in CHO cells by radioligand binding assay; type: cell-based
Summary of the method: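 Washed membranes from CHO cells transfected with synthetic human P2Y12 gene. Compounds as 7-point threefold dilutions, triplicate, 1 h at room temperature. Nonspecific binding defined with 300 nM 2-MeSADP. Filtered, washed with ice-cold Tris pH 7.4. Single-site fit; IC50 converted to Ki by Cheng–Prusoff, geometric mean of n≥2.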

Liver microsomes [6] = test: Metabolic stability in rat liver microsomes assessed as compound remaining; type: ADME, Microsome
Summary of the method: (§3)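 Compounds incubated 30 min with human or rat liver microsomes; percent of parent compound remaining measured.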

Liver microsomes [7] = test: Metabolic stability in human liver microsomes assessed as compound remaining; type: ADME, Microsome; summary of the method: as §3
[8] = Effective half life in Sprague-Dawley rat at 2 mg/kg, iv and 5 mg/kg, po; type: ADME, organism-based; settings: in vivo
CYP2D6 = CYP2D6 (Homo sapiens, UniProt P10635); test: Inhibition of CYP2D6 at 3 uM after 30 mins; type: ADME; summary of the method: as §2
Chain of CYP2D6 (P10635 whole entry): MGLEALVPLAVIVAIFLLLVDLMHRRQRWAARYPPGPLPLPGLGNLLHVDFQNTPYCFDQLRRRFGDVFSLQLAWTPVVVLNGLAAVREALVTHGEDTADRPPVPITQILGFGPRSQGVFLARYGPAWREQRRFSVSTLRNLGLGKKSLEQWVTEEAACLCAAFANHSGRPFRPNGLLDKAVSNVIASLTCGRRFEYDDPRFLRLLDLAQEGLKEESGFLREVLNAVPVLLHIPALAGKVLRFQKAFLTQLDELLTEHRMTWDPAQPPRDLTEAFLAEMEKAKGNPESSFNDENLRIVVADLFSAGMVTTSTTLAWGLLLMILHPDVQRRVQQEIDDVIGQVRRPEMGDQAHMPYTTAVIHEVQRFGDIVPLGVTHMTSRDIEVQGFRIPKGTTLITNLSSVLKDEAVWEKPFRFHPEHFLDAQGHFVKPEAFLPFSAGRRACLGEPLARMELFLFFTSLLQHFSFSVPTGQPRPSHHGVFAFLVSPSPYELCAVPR

hERG (KCNH2) = hERG (KCNH2) (Homo sapiens, UniProt Q12809); test: Displacement of Cy3B-tagged N-desmethyl dofetilide from human ERG expressed in HEK cells at 10 uM after 120 mins; type: cell-based, HEK293; settings: HEK cells that express human ERG, probe Cy3B-tagged N-desmethyl dofetilide
Chain of hERG (KCNH2) (Q12809 whole entry): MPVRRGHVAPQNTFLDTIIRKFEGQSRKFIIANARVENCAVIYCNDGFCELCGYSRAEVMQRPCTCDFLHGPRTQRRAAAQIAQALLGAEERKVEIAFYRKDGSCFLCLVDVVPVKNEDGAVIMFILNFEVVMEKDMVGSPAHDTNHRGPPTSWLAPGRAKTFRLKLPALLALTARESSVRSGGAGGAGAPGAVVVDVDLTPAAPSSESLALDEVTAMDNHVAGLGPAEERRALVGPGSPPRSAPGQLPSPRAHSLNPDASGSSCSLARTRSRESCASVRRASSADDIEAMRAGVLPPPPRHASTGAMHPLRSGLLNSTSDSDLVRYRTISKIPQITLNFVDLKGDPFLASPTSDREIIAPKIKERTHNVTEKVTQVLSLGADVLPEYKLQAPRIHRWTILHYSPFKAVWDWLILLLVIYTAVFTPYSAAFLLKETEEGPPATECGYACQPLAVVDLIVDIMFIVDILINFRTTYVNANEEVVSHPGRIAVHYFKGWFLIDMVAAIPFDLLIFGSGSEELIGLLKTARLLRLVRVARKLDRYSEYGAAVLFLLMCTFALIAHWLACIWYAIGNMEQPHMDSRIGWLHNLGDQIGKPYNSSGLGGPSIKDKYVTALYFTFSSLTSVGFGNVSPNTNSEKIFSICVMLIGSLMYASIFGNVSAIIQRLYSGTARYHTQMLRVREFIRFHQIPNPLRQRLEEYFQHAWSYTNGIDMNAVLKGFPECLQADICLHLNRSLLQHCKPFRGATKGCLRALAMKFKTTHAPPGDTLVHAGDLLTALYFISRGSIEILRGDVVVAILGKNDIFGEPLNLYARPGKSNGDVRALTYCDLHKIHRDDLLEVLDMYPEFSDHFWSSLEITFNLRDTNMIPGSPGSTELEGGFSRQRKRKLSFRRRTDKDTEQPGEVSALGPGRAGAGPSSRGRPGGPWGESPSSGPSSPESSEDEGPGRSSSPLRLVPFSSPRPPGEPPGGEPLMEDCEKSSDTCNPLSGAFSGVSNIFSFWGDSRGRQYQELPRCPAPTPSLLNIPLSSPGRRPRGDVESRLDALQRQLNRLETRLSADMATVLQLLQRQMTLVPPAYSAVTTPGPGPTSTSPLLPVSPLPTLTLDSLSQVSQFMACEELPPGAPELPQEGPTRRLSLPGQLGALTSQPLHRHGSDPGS
Summary of the method: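 Fluorescence polarization competition assay with HEK-hERG membrane homogenates and Cy3B-tagged N-desmethyl dofetilide tracer. Compound tested at a single 10 µM concentration, 120 min incubation, end-point read for percent inhibition.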

[9] = Clearance in Sprague-Dawley rat at 2 mg/kg, iv and 5 mg/kg, po; type: ADME, organism-based; settings: in vivo
CYP2C9 = CYP2C9 (Homo sapiens, UniProt P11712); test: Inhibition of CYP2C9 at 3 uM after 30 mins; type: ADME; summary of the method: as §2
Chain of CYP2C9 (P11712 whole entry): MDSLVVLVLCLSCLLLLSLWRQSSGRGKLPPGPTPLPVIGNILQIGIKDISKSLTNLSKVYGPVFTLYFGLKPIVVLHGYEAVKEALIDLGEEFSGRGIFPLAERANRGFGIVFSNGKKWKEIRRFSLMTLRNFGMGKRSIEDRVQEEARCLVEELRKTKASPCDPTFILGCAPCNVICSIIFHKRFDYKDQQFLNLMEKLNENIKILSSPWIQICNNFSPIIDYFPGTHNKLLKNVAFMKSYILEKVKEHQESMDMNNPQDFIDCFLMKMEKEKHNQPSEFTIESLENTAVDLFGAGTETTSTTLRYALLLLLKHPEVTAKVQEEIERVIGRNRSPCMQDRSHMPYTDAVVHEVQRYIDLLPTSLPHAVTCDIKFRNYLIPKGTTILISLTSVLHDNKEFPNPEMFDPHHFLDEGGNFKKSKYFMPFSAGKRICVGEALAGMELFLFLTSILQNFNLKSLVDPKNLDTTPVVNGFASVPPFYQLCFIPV

P2Y purinoceptor 12 [10] = molecular target: T1, P2Y purinoceptor 12; test: Ratio of compound IC50 to AZD-6140 IC50 for P2Y12 receptor in human platelet rich plasma assessed as inhibition of ADP-induced platelet aggregation by light transmission aggregometry
Summary of the method: as §1, with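 “AZD-6140” for “the thienopyrimidine reference”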

[11] = Oral bioavailability in Sprague-Dawley rat at 5 mg/kg; type: ADME, organism-based; settings: in vivo

T1 sequence (Q9H244 whole entry): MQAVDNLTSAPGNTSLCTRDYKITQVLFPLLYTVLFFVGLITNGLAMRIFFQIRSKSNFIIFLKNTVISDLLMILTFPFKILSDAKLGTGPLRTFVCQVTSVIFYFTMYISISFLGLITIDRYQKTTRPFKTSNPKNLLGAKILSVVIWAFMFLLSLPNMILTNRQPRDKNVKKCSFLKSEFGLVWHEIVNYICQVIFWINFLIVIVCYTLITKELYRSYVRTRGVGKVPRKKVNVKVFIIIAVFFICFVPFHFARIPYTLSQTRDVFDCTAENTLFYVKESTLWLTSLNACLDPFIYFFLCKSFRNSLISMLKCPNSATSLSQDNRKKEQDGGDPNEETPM

Row | Ratio IC50 (P2Y purinoceptor 12 [1]) | fold change (FC) [2] | fold change (FC) [3] | inhibition at 0.5 h, 3 µM (CYP1A2) [%] | inhibition at 0.5 h, 3 µM (CYP3A4) [%] | Vd [4] [L/kg] | Ki (P2Y purinoceptor 12 [5]) [nM] | Stability (Liver microsomes [6]) [%] | Stability (Liver microsomes [7]) [%] | half-life [8] [min] | inhibition at 0.5 h, 3 µM (CYP2D6) [%] | clearance [9] [mL/min/kg] | inhibition at 0.5 h, 3 µM (CYP2C9) [%] | Ratio IC50 (P2Y purinoceptor 12 [10]) | bioavailability [11] [%] | Compound | inhibition at 2 h, 10 µM (hERG (KCNH2)) [%]
1 | 0.1 | > 340 | > 340 | < 25 | < 25 | 2.4 | 2 | > 80 | > 80 | 24 | < 25 | 68 | < 25 | 0.7 | – | CCCCCOC(=O)N1CCN(C(=O)[C@H](CCC(=O)O)NC(=O)c2cc(N3CCC(C(N)=O)CC3)nc(-c3ccccc3)n2)CC1 | < 25
2 | 0.1 | > 340 | > 340 | < 25 | < 25 | 4.9 | 3 | > 80 | > 80 | 102 | < 25 | 33 | < 25 | 0.6 | 1 | CCCCCOC(=O)N1CCN(C(=O)[C@H](CCC(=O)O)NC(=O)c2cc(N3CCC(CN)CC3)nc(-c3ccccc3)n2)CC1 | < 25
3 | 0.1 | > 340 | > 340 | < 25 | < 25 | 7.7 | 0.4 | > 80 | > 80 | 18 | < 25 | 98 | < 25 | 0.7 | 1 | CCCCCOC(=O)N1CCN(C(=O)[C@H](CCC(=O)O)NC(=O)c2cc(N3CCC(CN4CCCC4)CC3)nc(-c3ccccc3)n2)CC1 | < 25
4 | 0.1 | > 340 | > 340 | < 25 | < 25 | 0.3 | 0.38 | > 80 | > 80 | 6 | < 25 | 16 | < 25 | 0.6 | 7 | CCCCOC(=O)N1CCN(C(=O)[C@H](CCC(=O)O)NC(=O)c2cc(N3CCC(C(=O)NCC)CC3)nc(-c3ccccc3)n2)CC1 | < 25
5 | 0.4 | > 340 | > 340 | < 25 | < 25 | 0.8 | 0.71 | > 80 | > 80 | 30 | < 25 | 18 | < 25 | 0.9 | – | CCCCCOC(=O)N1CCN(C(=O)[C@H](CCC(=O)O)NC(=O)c2cc(N3CCC(OCCO)CC3)nc(-c3ccccc3)n2)CC1 | < 25
6 | 0.1 | > 340 | > 340 | < 25 | < 25 | – | 1.5 | > 80 | > 80 | – | < 25 | – | < 25 | 0.4 | – | CCCCCOC(=O)N1CCN(C(=O)[C@H](CCC(=O)O)NC(=O)c2cc(N3CCC(N4CCCC4)CC3)nc(-c3ccccc3)n2)CC1 | < 25
7 | 1.1 | > 340 | > 340 | – | – | – | 72 | – | – | – | – | – | – | 4.3 | – | CCCCOC(=O)N1CCN(C(=O)[C@H](CCC(=O)O)NC(=O)c2cc(OCCN(CC)CC)nc(-c3ccccc3)n2)CC1 | –
8 | 0.1 | > 340 | > 340 | – | – | – | 0.79 | – | – | – | – | – | – | 0.6 | – | CCCCOC(=O)N1CCN(C(=O)[C@H](CCC(=O)O)NC(=O)c2cc(N3CCC(C(=O)N(CC)CC)CC3)nc(-c3ccccc3)n2)CC1 | –
9 | 1.8 | > 340 | > 340 | – | – | – | 29 | – | – | – | – | – | – | 8.9 | – | CCCCCOC(=O)N1CCN(C(=O)[C@H](CCC(=O)O)NC(=O)c2nc(-c3ccccc3)cc(N3CCN(C(C)=O)CC3)n2)CC1 | –
10 | 0.3 | > 340 | > 340 | – | – | – | 16 | – | – | – | – | – | – | 1 | – | CCCCOC(=O)N1CCN(C(=O)[C@H](CCC(=O)O)NC(=O)c2cc(OCC3CCNCC3)nc(-c3ccccc3)n2)CC1 | –
11 | 1 | > 340 | > 340 | – | – | – | 5.8 | – | – | – | – | – | – | 4.7 | – | CCCCCOC(=O)N1CCN(C(=O)[C@H](CCC(=O)O)NC(=O)c2nc(-c3ccccc3)cc(N3CCN(C(N)=O)CC3)n2)CC1 | –
12 | 0.3 | > 340 | > 340 | – | – | – | 2.3 | – | – | – | – | – | – | 1.5 | – | CCCCCOC(=O)N1CCN(C(=O)[C@H](CCC(=O)O)NC(=O)c2cc(N3CCN(CCOC)CC3)nc(-c3ccccc3)n2)CC1 | –
13 | 0.3 | > 340 | > 340 | – | – | – | 2.9 | – | – | – | – | – | – | 1.5 | – | CCCCCOC(=O)N1CCN(C(=O)[C@H](CCC(=O)O)NC(=O)c2cc(N3CCN(C(=O)N(C)C)CC3)nc(-c3ccccc3)n2)CC1 | –
14 | 0.4 | > 340 | > 340 | – | – | – | 4.2 | – | – | – | – | – | – | 1.7 | – | CCCCCOC(=O)N1CCN(C(=O)[C@H](CCC(=O)O)NC(=O)c2nc(-c3ccccc3)cc(N3CCC(CCN4CCCC4)CC3)n2)CC1 | –
15 | 0.5 | > 340 | > 340 | – | – | – | 4.1 | – | – | – | – | – | – | 2.3 | – | CCCCCOC(=O)N1CCN(C(=O)[C@H](CCC(=O)O)NC(=O)c2cc(NCC3CCNC3)nc(-c3ccccc3)n2)CC1 (stereo not given in full) | –
16 | 0.6 | > 340 | > 340 | – | – | – | 3.1 | – | – | – | – | – | – | 3.3 | – | CCCCCOC(=O)N1CCN(C(=O)[C@H](CCC(=O)O)NC(=O)c2cc(N3CCC(CC(=O)N(CC)CC)CC3)nc(-c3ccccc3)n2)CC1 | –
17 | 2.4 | > 340 | > 340 | – | – | – | 27 | – | – | – | – | – | – | 17 | – | CCCCCOC(=O)N1CCN(C(=O)[C@H](CCC(=O)O)NC(=O)c2cc(OCCN(CC)CC)nc(-c3ccccc3)n2)CC1 | –
18 | 0.4 | > 340 | > 340 | – | – | – | 3.5 | – | – | – | – | – | – | 1.9 | – | CCCCCOC(=O)N1CCN(C(=O)[C@H](CCC(=O)O)NC(=O)c2nc(-c3ccccc3)cc(N3CCC(C(N)=O)CC3)n2)CC1 | –
19 | 1.4 | > 340 | > 340 | – | – | – | 55 | – | – | – | – | – | – | 3.8 | – | CCCCOC(=O)N1CCN(C(=O)[C@H](CCC(=O)O)NC(=O)c2cc(OCC3CCCO3)nc(-c3ccccc3)n2)CC1 (stereo not given in full) | –
20 | 0.4 | > 340 | > 340 | – | – | – | 0.99 | – | – | – | – | – | – | 2 | – | CCCCCOC(=O)N1CCN(C(=O)[C@H](CCC(=O)O)NC(=O)c2cc(N3CCC(CN4CCCC4=O)CC3)nc(-c3ccccc3)n2)CC1 | –

— ChEMBL document CHEMBL1156077, “Piperazinyl-glutamate-pyrimidines as potent P2Y12 antagonists for inhibition of platelet aggregation” (Bioorg Med Chem Lett, 2009)
